Experimental findings from ChEMBL document CHEMBL1152875, “Synthesis and optimization of arylsulfonylpiperazines as a novel class of inhibitors of 11 beta-hydroxysteroid dehydrogenase type 1 (11 beta-HSD1)” (Bioorg Med Chem Lett, 2009) are described below.

The structures appear in SMILES notation. Values after ≈ are worked out from the molar mass of the structure shown.

Data set [1] is described as follows: Solubility at pH 5.0. The following applies: buffer. In kind it is physicochemical.
Data set [2] can be described thus: Metabolic stability in rat liver S9 fraction assessed as compound remaining after 60 mins. The class given is ADME, subcellular. The following applies: read-out: Activity.
Data set [3] in a line: AUC in rat at 2 mg/kg, po. The following applies: plasma. In kind it is ADME, organism-based. On the set-up: dose 2 mg/kg, route oral.
Data set [4] is described as follows: Oral bioavailability in rat. The following applies: in vivo. The class given is ADME, organism-based.
The target of data set [5] is Voltage-gated inwardly rectifying potassium channel KCNH2 (Homo sapiens, UniProt Q12809).
Sequence of Voltage-gated inwardly rectifying potassium channel KCNH2 (Q12809 whole entry): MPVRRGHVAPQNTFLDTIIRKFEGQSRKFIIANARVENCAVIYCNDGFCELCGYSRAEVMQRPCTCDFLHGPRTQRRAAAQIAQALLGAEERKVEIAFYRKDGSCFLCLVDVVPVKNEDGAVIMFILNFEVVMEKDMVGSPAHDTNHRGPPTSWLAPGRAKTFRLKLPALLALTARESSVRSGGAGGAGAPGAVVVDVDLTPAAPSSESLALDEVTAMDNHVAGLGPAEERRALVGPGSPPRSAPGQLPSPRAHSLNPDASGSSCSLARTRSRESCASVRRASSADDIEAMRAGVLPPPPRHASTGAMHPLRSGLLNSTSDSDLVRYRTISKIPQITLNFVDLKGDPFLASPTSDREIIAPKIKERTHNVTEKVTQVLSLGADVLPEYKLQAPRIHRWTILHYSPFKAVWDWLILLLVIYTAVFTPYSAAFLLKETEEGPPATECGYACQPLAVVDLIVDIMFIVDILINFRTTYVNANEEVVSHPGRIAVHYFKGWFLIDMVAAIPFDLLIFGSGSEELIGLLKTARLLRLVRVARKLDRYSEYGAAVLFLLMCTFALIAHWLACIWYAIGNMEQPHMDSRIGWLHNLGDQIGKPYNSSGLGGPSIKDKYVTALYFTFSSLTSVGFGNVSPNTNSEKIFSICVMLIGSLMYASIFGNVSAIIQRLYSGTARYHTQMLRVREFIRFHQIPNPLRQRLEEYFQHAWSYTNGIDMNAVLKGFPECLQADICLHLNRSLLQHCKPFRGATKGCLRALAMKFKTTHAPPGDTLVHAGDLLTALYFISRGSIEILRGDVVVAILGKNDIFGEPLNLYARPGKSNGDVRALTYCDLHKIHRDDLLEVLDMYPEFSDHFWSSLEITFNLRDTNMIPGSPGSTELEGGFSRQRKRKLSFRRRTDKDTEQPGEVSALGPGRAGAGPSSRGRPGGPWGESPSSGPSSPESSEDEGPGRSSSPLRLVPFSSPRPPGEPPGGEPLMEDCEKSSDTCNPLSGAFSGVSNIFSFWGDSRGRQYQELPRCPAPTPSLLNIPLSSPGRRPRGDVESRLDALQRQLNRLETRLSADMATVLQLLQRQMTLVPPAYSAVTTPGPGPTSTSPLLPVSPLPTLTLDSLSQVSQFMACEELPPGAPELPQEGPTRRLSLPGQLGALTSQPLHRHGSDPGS
Data set [6] can be described thus: Clearance in rat. In kind it is ADME, organism-based. The following applies: in vivo.
The target of a further data set is Cytochrome P450 3A4 (Homo sapiens, UniProt P08684).
Sequence of Cytochrome P450 3A4 (P08684 whole entry): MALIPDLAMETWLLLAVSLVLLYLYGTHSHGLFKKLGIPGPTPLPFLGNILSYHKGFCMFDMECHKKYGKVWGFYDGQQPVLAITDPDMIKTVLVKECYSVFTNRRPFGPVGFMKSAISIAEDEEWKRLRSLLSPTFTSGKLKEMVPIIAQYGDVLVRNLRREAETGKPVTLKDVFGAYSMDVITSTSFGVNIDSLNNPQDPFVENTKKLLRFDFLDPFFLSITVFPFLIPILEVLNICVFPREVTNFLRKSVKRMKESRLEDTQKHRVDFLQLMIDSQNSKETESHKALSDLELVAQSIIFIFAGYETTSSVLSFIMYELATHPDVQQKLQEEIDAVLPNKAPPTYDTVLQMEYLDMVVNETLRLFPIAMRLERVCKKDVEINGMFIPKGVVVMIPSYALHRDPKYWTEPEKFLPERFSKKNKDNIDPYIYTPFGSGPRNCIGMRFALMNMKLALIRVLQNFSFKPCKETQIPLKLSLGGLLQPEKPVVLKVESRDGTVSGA
A short description of data set [7]: Drug level in mesenteric fat tissue of cynomolgus monkey at 10 mg/kg, po after 2 hrs. The settings on record: read-out: Drug uptake. In kind it is ADME, organism-based, Macaca fascicularis, Adipose tissue. On the set-up: dose 10 mg/kg, route oral. An outline of the steps:
(§1)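 Cynomolgus monkeys were given single oral doses of 0.4, 2 or 10 mg/kg in 1% methylcellulose plus 1% Tween 80 in sterile water, with 3 animals per dose group and a vehicle group of 4. Plasma and mesenteric fat were collected 2 h post-dose. Compound level in each matrix was measured by LC/MS/MS.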

A short description of data set [8]: Drug level in mesenteric fat tissue of cynomolgus monkey at 0.4 mg/kg, po after 2 hrs. In kind it is ADME, organism-based, Macaca fascicularis, Adipose tissue. Details: dose 0.4 mg/kg, route oral. The settings on record: read-out: Drug uptake. An outline of the steps:
as §1

Data set [9] in a line: Plasma concentration in cynomolgus monkey at 2 mg/kg, po after 2 hrs. The class given is ADME, organism-based, Macaca fascicularis. Details: dose 2 mg/kg, route oral. Summed up: as §1
The nature of data set [10]: Plasma concentration in cynomolgus monkey at 0.4 mg/kg, po after 2 hrs. The class given is ADME, organism-based, Macaca fascicularis. Details: dose 0.4 mg/kg, route oral. Summed up:
as §1

Data set [11] is described as follows: Drug level in mesenteric fat tissue of cynomolgus monkey at 2 mg/kg, po after 2 hrs. In kind it is ADME, organism-based, Macaca fascicularis, Adipose tissue. Details: dose 2 mg/kg, route oral. The following applies: read-out: Drug uptake. An outline of the steps:
as §1

The nature of data set [12]: Plasma concentration in cynomolgus monkey at 10 mg/kg, po after 2 hrs. On the set-up: dose 10 mg/kg, route oral. In kind it is ADME, organism-based, Macaca fascicularis. Summed up: as §1

For orientation: solubility means the dissolved amount per volume that the medium holds. `C[C@@H]1CN(Cc2ccnc3ccccc23)CCN1S(=O)(=O)c1ccc(C(C)(C)C)cc1`: in data set [1], the concentration in solution (solubility) was 1 µg/mL (≈ 2.29 µM).

Regarding `C[C@@H]1CN(CCc2ccccn2)CCN1S(=O)(=O)c1ccc(C(C)(O)C(F)(F)F)cc1` (stereo not given in full), the remaining at 1 h in data set [2] is 28%. For `C[C@@H]1CN(CC2(c3ccncc3)CCC2)CCN1S(=O)(=O)c1ccc(C(C)(O)C(F)(F)F)cc1` (stereo not given in full), the remaining at 1 h in [2] came to 54%. Usually AUC stands for the area under the concentration-time curve, a measure of exposure. Take `CC(C)(C)c1ccc(S(=O)(=O)N2CCN(c3ccc([N+](=O)[O-])cc3)CC2)cc1`: in data set [1], the solubility was 0.5 µg/mL (≈ 1.24 µM). Further, the area under the curve (AUC) in [3] amounted to 29.8 ng·h/mL.

For the compound `C[C@@H]1CN(CCc2ccncc2)CCN1S(=O)(=O)c1ccc(C(C)(O)C(F)(F)F)cc1` (stereo not given in full), the remaining at 1 h in data set [2] worked out at 59%.

By bioavailability is commonly meant dose-corrected exposure relative to a reference, in per cent. As usually defined, the IC50 is the concentration that inhibits the measured activity by half. For orientation: clearance means the rate of elimination divided by the concentration. In [4], `C[C@@H]1CN(CC2(c3ccncc3)CC2)CCN1S(=O)(=O)c1ccc(C(C)(O)C(F)(F)F)cc1` (stereo not given in full) came in with a bioavailability of 60%. The IC50 in data set [5] came out at 440 nM; against Cytochrome P450 3A4 it was 1700 nM. The clearance in [6] was 35 mL/min/kg. Moreover, the remaining at 1 h in [2] is 80%.

As for `C[C@@H]1CN(CC(F)(F)c2ccncc2)CCN1S(=O)(=O)c1ccc(C(C)(O)C(F)(F)F)cc1` (stereo not given in full), the remaining at 1 h in data set [2] was 40%. On to `C[C@@H]1CN(Cc2ccncc2)CCN1S(=O)(=O)c1ccc(C(C)(C)C)cc1`, for which the solubility in data set [1] is 18.1 µg/mL (≈ 46.7 µM).

`C[C@@H]1CN(CC(F)(F)c2cccnc2)CCN1S(=O)(=O)c1ccc(C(C)(O)C(F)(F)F)cc1` (stereo not given in full): the remaining at 1 h in data set [2] was determined as 46%. Same read-out and setting: the same measure for `C[C@@H]1CN(CCc2cccnc2)CCN1S(=O)(=O)c1ccc(C(C)(O)C(F)(F)F)cc1` (stereo not given in full): 67%; for `C[C@@H]1CN(CC2(c3ccncc3)CCCC2)CCN1S(=O)(=O)c1ccc(C(C)(O)C(F)(F)F)cc1` (stereo not given in full): 43%. Turning to `C[C@@H]1CN(c2ccc([N+](=O)[O-])cc2)CCN1S(=O)(=O)c1ccc(C(C)(C)C)cc1`, the solubility in [1] was determined as 1.8 µg/mL (≈ 4.31 µM). With `C[C@@H]1CN(CC2(c3cccnc3)CC2)CCN1S(=O)(=O)c1ccc(C(C)(O)C(F)(F)F)cc1` (stereo not given in full), in [2], the remaining at 1 h was 50%. Take `C[C@@H]1CN(CC2(C(N)=O)CC2)CCN1S(=O)(=O)c1ccc([C@](C)(O)C(F)(F)F)cc1`: the concentration at 2 h amounted to 40700 nM in data set [7]; 105 nM in data set [8]; 349 nM in [9]; 29 nM in data set [10]; 2780 nM in data set [11]; 503 nM in data set [12]. Moreover, in data set [3], the AUC was 638 ng·h/mL. On to `C[C@@H]1CN(CC2(c3cccnc3)CCC2)CCN1S(=O)(=O)c1ccc(C(C)(O)C(F)(F)F)cc1` (stereo not given in full), for which the remaining at 1 h in data set [2] is 61%.

As for `C[C@@H]1CN(CC2(c3cccnc3)CCCC2)CCN1S(=O)(=O)c1ccc(C(C)(O)C(F)(F)F)cc1` (stereo not given in full), in data set [2], the remaining at 1 h amounted to 60%. As for `CC(c1ccncc1)N1CCN(S(=O)(=O)c2ccc(C(C)(C)C)cc2)[C@H](C)C1` (stereo not given in full), in data set [1], the solubility was 20.8 µg/mL (≈ 51.8 µM). Same read-out and setting: the same measure for `C[C@@H]1CN(CCCc2ccncc2)CCN1S(=O)(=O)c1ccc(C(C)(C)C)cc1`: 39 µg/mL (≈ 93.8 µM); for `C[C@@H]1CN(CCc2ccncc2)CCN1S(=O)(=O)c1ccc(C(C)(C)C)cc1`: 21.8 µg/mL (≈ 54.3 µM).
